Source: ChEMBL document CHEMBL5338825, “Structure-Based Discovery of Inhibitors of the SARS-CoV-2 Nsp14 N7-Methyltransferase” (J Med Chem, 2023)
The source made the active and inactive calls. No cut-off for these calls is given here.

What was measured:
[1] = target: Replicase polyprotein 1ab (Severe acute respiratory syndrome coronavirus 2, UniProt P0DTD1); experiment: (§1) Inhibition of N-terminal 6His/SUMO-tagged SARS-CoV-2 NSP14 expressed in Escherichia coli Rosetta 2 (DE3) PlysS cells using 5'GpppACCCCCCCCC-Biotin 3' and 3H-SAM as substrates incubated for 30 mins by TopCount scintillation proximity assay
[2] = tested on: Bacteria; experiment: Inhibition of beta-lactamase AmpC (unknown origin) pre-incubated with compound for 5 mins followed by substrate addition and measured after 1.5 mins by absorbance based plate reader analysis; details: time 6.5 min
How it was run: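 AmpC at 2 nM preincubated 5 min with compound at room temperature in 50 mM KPi, pH 7.0, with 1% v/v DMSO. Started with 50 μM CENTA (read at 405 nm) or 50 μM nitrocefin (read at 490 nm), monitored 1 min 30 s. Initial rate taken as % of DMSO control. Top concentration in triplicate; eight-point half-log curves in triplicate where inhibition exceeded 40%.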

[3] = species on record: Homo sapiens; experiment: Inhibition of MDH (unknown origin) using oxaloacetic acid as substrate preincubated with compound for 5 mins followed by substrate addition and measured after 1.5 min in the presence of NADH by absorbance based plate reader analysis; details: time 6.5 min
How it was run: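 MDH assay at room temperature in 50 mM KPi, pH 7.0, with 1% v/v DMSO final. Compound preincubated 5 min with 2 nM enzyme. Reaction started with 200 μM NADH plus 200 μM oxaloacetic acid, and absorbance followed at 340 nm for 1 min 30 s. Initial rate divided by the DMSO control rate. Single top concentration in triplicate; eight-point half-log curves in triplicate where inhibition exceeded 40%.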

[4] = Aggregation property of the compound in KPi buffer at pH 7.0 assessed as formation of colloid-like particles by dynamic light scattering analysis; assay type: physicochemical
How it was run: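 Compounds diluted as 8-point half-log series in filtered 50 mM KPi, pH 7.0, with 1% v/v DMSO final. Particles detected by dynamic light scattering, triplicate at each concentration. CAC taken as the intersection of separate nonlinear fits to aggregating (>10^6 scattering intensity) and non-aggregating data.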

[5] = tested on: Bacteria; experiment: Inhibition of beta-lactamase AmpC (unknown origin) pre-incubated with compound for 5 mins followed by substrate addition and measured after 1.5 mins in the presence of 0.01% Triton-X 100 by absorbance based plate reader analysis; details: time 6.5 min
How it was run: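 AmpC detergent-reversal assay: 50 mM KPi, pH 7.0, with 1% v/v DMSO and 0.01% v/v Triton X-100. Enzyme at 2 nM preincubated 5 min with compound, then 50 μM CENTA (405 nm) or nitrocefin (490 nm) added. Absorbance followed for 1 min 30 s and rate normalised to DMSO. Eight-point half-log curves in triplicate.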

[6] = species on record: Homo sapiens; experiment: Inhibition of MDH (unknown origin) using oxaloacetic acid as substrate preincubated with compound for 5 mins followed by substrate addition and measured after 1.5 min in the presence of NADH and 0.01% Triton-X 100 by absorbance based plate reader analysis; details: time 6.5 min
How it was run: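 Detergent-reversal MDH assay: 50 mM KPi, pH 7.0, with 1% v/v DMSO and 0.01% v/v Triton X-100. Enzyme at 2 nM preincubated 5 min with compound, then started with 200 μM NADH plus 200 μM oxaloacetate. A340 read for 1 min 30 s, rate normalised to DMSO control. Eight-point half-log curves in triplicate.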

[7] = target: Replicase polyprotein 1ab (Severe acute respiratory syndrome coronavirus 2) (UniProt P0DTD1); experiment: Inhibition of N-terminal 6His/SUMO-tagged SARS-CoV-2 NSP14 expressed in Escherichia coli Rosetta 2 (DE3) PlysS cells using 5'GpppACCCCCCCCC-Biotin 3' and 3H-SAM as substrates at 100 uM incubated for 30 mins by TopCount scintillation proximity assay relative to control
[8] = target: Replicase polyprotein 1ab (Severe acute respiratory syndrome coronavirus 2) (UniProt P0DTD1); experiment: Irreversible covalent inhibition of N-terminal 6His/SUMO-tagged SARS-CoV-2 NSP14 expressed in Escherichia coli Rosetta 2 (DE3) PlysS cells using 5'GpppACCCCCCCCC-Biotin 3' and 3H-SAM as substrates assessed as adduct formation incubated for 2 hrs by mass spectrometric analysis
How it was run: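 Nsp14 incubated with 20-fold molar excess of compound for 2 h at 20 °C, then taken into 0.1% formic acid. Separated by HPLC on a 5–95% acetonitrile/water gradient and analysed by ESI time-of-flight MS for protein mass shift.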

[9] = target: Replicase polyprotein 1ab (Severe acute respiratory syndrome coronavirus 2) (UniProt P0DTD1); experiment: Inhibition of N-terminal 6His/SUMO-tagged SARS-CoV-2 NSP14 expressed in Escherichia coli Rosetta 2 (DE3) PlysS cells using 5'GpppACCCCCCCCC-Biotin 3' and 3H-SAM as substrates at 300 uM incubated for 30 mins by TopCount scintillation proximity assay relative to control
[10] = target: Replicase polyprotein 1ab (Severe acute respiratory syndrome coronavirus 2) (UniProt P0DTD1); experiment: as §1
[11] = target: Replicase polyprotein 1ab (Severe acute respiratory syndrome coronavirus 2) (UniProt P0DTD1); experiment: Irreversible covalent inhibition of N-terminal 6His/SUMO-tagged SARS-CoV-2 NSP14 expressed in Escherichia coli Rosetta 2 (DE3) PlysS cells using 5'GpppACCCCCCCCC-Biotin 3' and 3H-SAM as substrates assessed as adduct formation at 500 uM measured upto 18 hrs by mass spectrometric analysis
How it was run: (§2)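 1 μM enzyme held alone or with 50 or 500 μM compound at room temperature. Sampled at 0, 2, 4, 8 and 18 h by QTof MS in 0.05% formic acid; intact mass deconvoluted from 700–1400 m/z.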

[12] = target: Replicase polyprotein 1ab (Severe acute respiratory syndrome coronavirus 2) (UniProt P0DTD1); experiment: Irreversible covalent inhibition of N-terminal 6His/SUMO-tagged SARS-CoV-2 NSP14 expressed in Escherichia coli Rosetta 2 (DE3) PlysS cells using 5'GpppACCCCCCCCC-Biotin 3' and 3H-SAM as substrates assessed as adduct formation at 50 uM measured upto 18 hrs by mass spectrometric analysis; how it was run: as §2
[13] = target: Replicase polyprotein 1ab (Severe acute respiratory syndrome coronavirus 2) (UniProt P0DTD1); experiment: Reversible inhibition of N-terminal 6His/SUMO-tagged SARS-CoV-2 NSP14 expressed in Escherichia coli Rosetta 2 (DE3) PlysS cells using 5'GpppACCCCCCCCC-Biotin 3' and 3H-SAM as substrates at increasing concentration incubated for 30 mins by TopCount scintillation proximity assay
[14] = target: Replicase polyprotein 1ab (Severe acute respiratory syndrome coronavirus 2) (UniProt P0DTD1); experiment: Competitive inhibition of N-terminal 6His/SUMO-tagged SARS-CoV-2 NSP14 expressed in Escherichia coli Rosetta 2 (DE3) PlysS cells using 5'GpppACCCCCCCCC-Biotin 3' and 3H-SAM as substrates at increasing concentration incubated for 30 mins by TopCount scintillation proximity assay
How it was run: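 Competition pattern read from IC50 shifts. […] Separately, SAM fixed at 1.25 μM (5× Km) with RNA varied up to 0.5 μM (10× Km). A linear rise of IC50 with substrate concentration was taken as competitive inhibition.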

[15] = target: Replicase polyprotein 1ab (Severe acute respiratory syndrome coronavirus 2) (UniProt P0DTD1); experiment: Inhibition of N-terminal 6His/SUMO-tagged SARS-CoV-2 NSP14 expressed in Escherichia coli Rosetta 2 (DE3) PlysS cells using 5'GpppACCCCCCCCC-Biotin 3' and 3H-SAM as substrates at 30 to 50 uM incubated for 30 mins by TopCount scintillation proximity assay relative to control; details: dose 30-50 µM
[16] = target: Replicase polyprotein 1ab (Severe acute respiratory syndrome coronavirus 2) (UniProt P0DTD1); experiment: Non-covalent inhibition of N-terminal 6His/SUMO-tagged SARS-CoV-2 NSP14 expressed in Escherichia coli Rosetta 2 (DE3) PlysS cells using 5'GpppACCCCCCCCC-Biotin 3' and 3H-SAM as substrates incubated for 30 mins by TopCount scintillation proximity assay
How it was run: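 Radiometric N7-MTase assay tracking [3H]-methyl transfer from SAM onto the cap of […] RNA, run with 0.01% v/v Triton X-100. Concentration–response in triplicate to give IC50.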

## COc1cc(F)cc(NC(=O)c2cccc(-c3cnc4[nH]c(=O)n(C)c4c3)c2)c1
[1]
  IC50: 14 µM

## N#Cc1c(C(=O)NCc2ccc(O)c([N+](=O)[O-])c2)[nH]c2ccccc12
[2]
  inhibition: Active
[3]
  inhibition: Active
[4]
  Activity: Active
[5]
  inhibition: inactive
[6]
  inhibition: inactive
[1]
  IC50: 27 µM

## CCc1c(C(=O)/C=C/c2ccc(O)c([N+](=O)[O-])c2)oc2ccccc12
[1]
  IC50: 25 µM

## C=CC(=O)N(C)c1ccc(C(=O)Nc2ccc(-c3cn4ccsc4n3)cc2)cc1
[7]
  inhibition: > 50%
[8]
  inhibition: inactive
[1]
  IC50: 39 µM

## Cn1c(=O)[nH]c2ncc(-c3cccc(C(=O)Nc4ccc(Cl)c(CO)c4)c3)cc21
[1]
  IC50: 15 µM

## CN(C)c1cncc(NC(=O)c2ccc(C=O)cc2O)c1
[2]
  inhibition: inactive
[3]
  inhibition: inactive
[7]
  inhibition: > 50%
[1]
  IC50: 12 µM

## Cc1nc2ncc(-c3c[nH]nn3)cc2[nH]1
[9]
  inhibition: > 50%
[4]
  Activity: Active
[1]
  IC50: 127 µM

## CCC(=O)NCCC(=O)N1CCC(C2C(=O)Nc3cc(Cl)ccc32)CC1 (stereo not given)
[10]
  inhibition: inactive

## Nc1cn2cc(-c3cscc3Cl)ncc2n1
[9]
  inhibition: > 50%
[1]
  IC50: 78 µM

## O=C(OCc1cn2cc(Br)ccc2n1)c1cc(-c2ccco2)[nH]n1
[1]
  IC50: 6 µM

## Cn1c(C(=O)NCc2ccc(O)c([N+](=O)[O-])c2)c(Br)c2ccccc21
[2]
  inhibition: Active
[3]
  inhibition: Active
[4]
  Activity: Active
[5]
  inhibition: inactive
[6]
  inhibition: inactive
[1]
  IC50: 19 µM

## C#Cc1cccc(NC(=O)c2cccc(-c3cnc4[nH]c(=O)n(C)c4c3)c2)c1
[2]
  inhibition: inactive
[3]
  inhibition: inactive
[4]
  CAC: 10 µM

## Cc1c(C(=O)/C=C/c2cc(Br)c(O)cc2F)c(C#N)c2n1CCC2
[2]
  inhibition: Active
[3]
  inhibition: Active
[4]
  Activity: Active
[5]
  inhibition: inactive
[6]
  inhibition: inactive

## CC(C)SCn1cnc2cnn(C)c2c1=O
[9]
  inhibition: > 50%
[3]
  inhibition: Active
[4]
  Activity: Active
[6]
  inhibition: inactive
[1]
  IC50: 59 µM

## C=C(Cl)COC(=O)c1cnc2[nH]ccc2c1
[9]
  inhibition: > 50%
[3]
  inhibition: Active
[1]
  IC50: 31 µM

## Cc1cc(C(=O)Nc2cccc(N3CCNC3=O)c2C)sc1C=O
[7]
  inhibition: > 50%
[1]
  IC50: 3.5 µM

## O=Cc1cc(F)c(C(=O)Nc2cc(Cl)c3c(c2)OCCO3)cc1F
[7]
  inhibition: > 50%
[1]
  IC50: 25 µM

## O=Cc1nc2ccccn2c1C=C1COC1
[7]
  inhibition: > 50%
[1]
  IC50: 11 µM

## C=CC(=O)NCCC(=O)N1CCC(C2C(=O)Nc3cc(Cl)ccc32)CC1 (stereo not given)
[11]
  inhibition: Active
[7]
  inhibition: > 50%
[1]
  IC50: 32 µM

## CN(Cc1ccncc1)c1cc(Br)ncn1
[9]
  inhibition: > 50%
[4]
  Activity: Active
[1]
  IC50: 170 µM

## Cn1ncc(N)c1-c1cc2ccccc2[nH]1
[9]
  inhibition: > 50%
[4]
  Activity: Active
[1]
  IC50: 341 µM

## O=C(NC1CSC1)c1ncnn2cccc12
[9]
  inhibition: > 50%
[4]
  Activity: Active
[1]
  IC50: 62 µM

## C=CC(=O)NCC(=O)C(=O)N1CCC(C2C(=O)Nc3cc(Cl)ccc32)CC1 (stereo not given)
[12]
  inhibition: Active
[1]
  IC50: 7 µM

## Oc1ccccc1-c1ncnc2[nH]ccc12
[13]
  inhibition: Active
[2]
  inhibition: Active
[9]
  inhibition: > 50%
[3]
  inhibition: Active
[14]
  inhibition: Active
[6]
  inhibition: inactive
[1]
  IC50: 12 µM

## Cn1c(=O)[nH]c2ncc(-c3cccc(C(=O)Nc4cccc(C#N)c4)c3)cc21
[15]
  inhibition: > 50%
[2]
  inhibition: inactive
[3]
  inhibition: inactive
[4]
  CAC: 10 µM
[16]
  inhibition: Active
[1]
  IC50: 20 µM

## N#Cc1cncc(NCc2cc(Br)c[nH]2)n1
[9]
  inhibition: > 50%
[1]
  IC50: 60 µM
